Bioassay records as filed in PubChem BioAssay.
RGS4 pot: RGS4 potentiation or activation; HEK293 M3R/inducible RGS4, carbachol calcium flux Fluo4; stronger effect = lower value; AID 463111; B-score at 10 µM; 0.92% of 310,000 active;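 active = B-score of the integrated calcium signal more than 4 SD below the library mean, with starting fluorescence not abnormally high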;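 also: negative B-score means reduced calcium response which marks RGS4 activation or potentiation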
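Reagent: ECmax carbachol challenge; Test system: M3R-expressing HEK293 line, RGS4 induced by doxycycline; Schedule: overnight RGS4 induction, 30 min dye load 37 °C, 20 min compound RT; Detection: calcium dye Fluo4 fluorescence; Read-out: Agonist-evoked peak-minus-minimum fluorescence over baseline, integrated ratio, B score.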
MrgX1 antag: blocks BAM8-22 activation of human MrgX1 receptor | Q96LB2 | MRGX1-HEK293 calcium flux, Fluo-4, BAM8-22 antagonism; stronger effect = lower value | B-score at 10 µM | 1.3% of 310,000 active | AID 588676;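 active = calcium-response B-score plate-corrected more than 3 library SD below zero, starting fluorescence within 5 deviations, no agonist response on first addition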;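 also: peak minus trough fluorescence over baseline after final BAM8-22 challenge near maximal dose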
Target sequence (Q96LB2 whole entry, looked up): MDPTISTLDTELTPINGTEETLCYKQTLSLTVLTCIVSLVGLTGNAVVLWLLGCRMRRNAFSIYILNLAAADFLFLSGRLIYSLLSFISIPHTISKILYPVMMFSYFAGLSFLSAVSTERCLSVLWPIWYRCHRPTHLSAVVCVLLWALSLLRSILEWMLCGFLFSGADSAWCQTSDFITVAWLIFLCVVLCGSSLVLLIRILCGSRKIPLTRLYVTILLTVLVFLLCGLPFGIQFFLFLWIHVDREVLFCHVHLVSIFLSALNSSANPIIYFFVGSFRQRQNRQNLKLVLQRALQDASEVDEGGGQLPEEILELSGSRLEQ
MrgX1 PAM: human MrgX1 positive allosteric modulation, primary screen; MrgX1-HEK293, Fluo-4 calcium flux, FDSS; stronger effect = higher value; 0.63% of 310,000 active; Q96LB2; B-score at 10 µM;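 active = plate-corrected calcium response at least 3 library SD above typical, normal starting fluorescence, not activating the receptor alone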;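 also: compound read alongside a low EC10 to EC30 dose of BAM8-22 agonist; peak minus trough fluorescence over baseline measured at the second addition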
MrgX1 agonist: activates human MrgX1 receptor signaling | AID 588627 | 0.44% of 310,000 active | B-score at 10 µM | MrgX1-HEK293 cells, Fluo-4 calcium fluorescence, agonist mode; stronger effect = higher value;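 active = calcium response B-score plate-corrected fluorescence ratio at least 3 library SD, with starting fluorescence B-score inside 5 SD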
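Material: MrgX1-expressing HEK293 cells; input: 15,000 cells per well; doses: test compound given as first of three sequential additions; schedule: overnight plating before 1 h dye loading; technique: Fluo-4 NW calcium-flux fluorescence, kinetic read; evaluation: baseline-normalised fluorescence change ratio, B-scored; control set: plate-wise positive and negative controls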
RGS4 block: inhibitors of human RGS4; HEK293 M3R/RGS4 inducible, Fluo-4 calcium flux; stronger effect = higher value; triggered by carbachol at its EC20; B-score at 10 µM; 0.45% of 310,000 active; AID 463165;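 active = B-score, a plate-corrected calcium signal, over three deviations above library mean, with baseline fluorescence within five deviations of library mean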;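 also: RGS4 expression induced by doxycycline in cells with stable M3 receptor; B-score is computed from the integrated fluorescence ratio over baseline after carbachol; higher B-score means a larger calcium signal and so more RGS4 inhibition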
Target sequence (P49798 whole entry, looked up): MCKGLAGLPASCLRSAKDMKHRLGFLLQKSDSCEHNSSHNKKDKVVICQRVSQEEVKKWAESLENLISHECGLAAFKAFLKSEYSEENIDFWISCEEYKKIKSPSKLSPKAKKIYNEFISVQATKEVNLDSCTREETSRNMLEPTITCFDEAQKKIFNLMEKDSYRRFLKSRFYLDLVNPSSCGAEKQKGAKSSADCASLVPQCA
Active calls of the source: *; i = inactive; / = no result shown. Hits are enriched below; roughly 3.5% of the tested compounds scored in any of these assays.

SMILES	RGS4 pot	MrgX1 antag	MrgX1 PAM	MrgX1 agonist	RGS4 block
C=CCc1cccc(/C=N/NC(=O)CCC(=O)Nc2ccc(C)cc2)c1O	i	i	i	i	i
Cc1oc(-c2ccc(Cl)cc2)nc1CS(=O)CC(=O)NCc1ccc2c(c1)OCO2 (centres undefined)	i	-4.9*	i	i	i
O=C1N/C(=C/c2cccs2)C(=O)N1Cc1ccccc1F	i	i	i	i	i
CCN(CC)Cc1c(O)ccc2c(=O)c(-c3ccc(Cl)cc3)coc12	i	i	i	i	i
Cc1c(OCC(=O)N2C[C@H]3C[C@@H](C2)c2cccc(=O)n2C3)ccc2c3c(c(=O)oc12)CCC3	i	i	i	i	i
O=C(Nc1ccc(Cl)c(Cl)c1)OCCNC(=O)c1cccc(Cl)c1	i	-5.3*	i	i	i
COc1ccc(C)cc1S(=O)(=O)Nc1ccc(-n2c(C)nc3ccccc3c2=O)cc1	i	i	i	i	i
Cc1ccc2nc(-c3ccccc3)cc(C(=O)N(C)CC(=O)Nc3ccccc3Br)c2c1	-9.2*	i	i	i	i
CCC1=NN2C(=N)/C(=C\c3ccc(OCCOc4ccc(NC(C)=O)cc4)cc3)C(=O)N=C2S1	i	i	11*	i	i
CCc1ccc2c(c1)c(N=NC1=NC(=O)CS1)c(O)n2CC	i	i	i	i	5*
O=C(CC(=O)c1cc(Cl)ccc1O)c1ccccc1	i	-5*	i	i	i
Cc1cc(C(C2C(=O)CC(C)(C)CC2=O)C2C(=O)CC(C)(C)CC2=O)cc(C)c1OC(F)F	i	i	i	63*	i
Cc1ccc(N2CC(C(=O)N3CCC(C(=O)Nc4nnc(C(C)(C)C)s4)CC3)CC2=O)cc1 (centres undefined)	i	i	i	i	i
C=COCCNC(=O)C1CC(=O)N(c2ccc(C)cc2)C1 (centres undefined)	i	i	i	i	i
Cc1ccccc1NC1=NCC(c2ccc([N+](=O)[O-])cc2)S1 (centres undefined)	i	-5.7*	i	i	i
N#Cc1ccccc1Sc1ccccc1C(=O)Nc1ccccc1	i	i	i	i	i
CCOCCCn1c(=N)c(C(=O)NCc2ccc3c(c2)OCO3)cc2c(=O)n3cccc(C)c3nc21	-8.5*	i	i	i	i
O=C(CNS(=O)(=O)c1ccc([N+](=O)[O-])cc1)N/N=C\c1ccc(O)cc1	i	-6.1*	9.1*	i	i
Cc1cc(C)c(C)c(S(=O)(=O)N2C(=S)NC(=O)C2C(C)C)c1C (centres undefined)	i	i	i	i	i
N#C/C(=C\c1ccccc1)C(=O)N(c1ccccn1)C1CCCCC1	i	i	i	33*	i
Cc1oc2cc3oc(=O)c(CCC(=O)NC4CC4)c(C)c3cc2c1C	i	i	i	i	i
COc1cc(/C=C2/C(=N)N3OC(C)=CC3=NC2=O)ccc1OCCOc1ccc(C)cc1	i	-4.9*	i	i	i
CN(C)CCCNC(=O)/C(=N\O)c1ccccc1	i	i	i	i	i
CCOC(=O)c1c(N2C(=O)Nc3ccccc3N2O)sc2c1CCCCC2	i	i	i	35*	i
COc1ccc(CCN2C(=S)N(c3ccccc3)C(=O)C2CC(=O)O)cc1OC (centres undefined)	i	i	i	i	i
SMILES	RGS4 pot	MrgX1 antag	MrgX1 PAM	MrgX1 agonist	RGS4 block
CCOc1ccc(NC(=O)c2ccc(Cl)c(NC(=O)c3ccco3)c2)cc1	i	i	i	i	i
CC(C)Cc1ccc(C(C)C(N)=NCCc2ccccc2)cc1 (centres undefined)	-7.1*	i	i	i	i
Cc1ccc(C(C(=O)NCc2ccccc2)N(Cc2cccs2)C(=O)c2ccc3c(c2)OCCO3)cc1 (centres undefined)	i	i	i	i	i
CCOc1ccc(N2C(=O)CC(Sc3ncccn3)C2=O)cc1 (centres undefined)	i	i	i	i	i
CCOC(=O)c1c(NC(=O)CSc2nnc(-c3cccc(C)c3)n2CC)sc(C(C)=O)c1C	-7*	i	i	i	i
Cc1nc(N/N=C/c2ccc(O)cc2O)cc(N2CCOCC2)n1	-7.6*	i	i	i	i
CCCCOC(=O)C(NC(=O)c1ccccc1)=C(C)C	i	i	i	i	i
CCOC(=O)c1ccc(/C=C2/C=C(c3ccccc3)N(c3ccc(Cl)c(C(=O)O)c3)C2=O)cc1	i	i	i	40*	i
COc1ccc(OC)c(NC(=O)COC(=O)CCCN2C(=O)c3ccccc3C2=O)c1	i	-9*	i	i	i
C=C1C(=O)C=C2CN(C(=O)c3ccccc3)[C@@](Cc3ccc(F)cc3)(C(=O)OC)[C@@H]12	i	i	i	47*	15*
COc1ccc(NC(=O)CN2C(=O)/C(=C3\SC(=S)N(C4CCS(=O)(=O)C4)C3=O)c3ccccc32)cc1 (centres undefined)	i	i	11*	i	i
CCOc1ccccc1OCCCC(=O)N(CC)CC(=O)Nc1c(F)cccc1F	i	i	i	i	i
CNCc1ccccc1Sc1ccc(O)c(O)c1	-7.5*	-5.7*	i	i	i
Cc1cc(=O)oc2cc(NC(=S)NNC(=O)c3c(Cl)cnn3C)ccc12	i	i	i	i	i
O=C(CCl)Nc1cccc(Oc2cnccn2)c1	i	i	i	i	i
Cc1ccc2c(c1)C1CN(C)CCC1N2C(=O)COc1ccccc1F (centres undefined)	i	i	i	i	i
COc1ccccc1/C=N/NC(=O)CC(=O)NCc1ccccc1	i	i	i	i	i
O=C(CCC(=O)N1CCOCC1)c1ccc(F)cc1	i	i	i	i	i
CCn1nc(C(=O)Nc2ccccc2N2CCCC2)c2ccccc2c1=O	-8.7*	i	12*	i	i
COc1ccc(NC(=O)c2csc(C)c2)cc1OC	i	i	i	i	i
Cc1ccccc1CN1C(=O)CS/C1=N/N=C/c1ccco1	i	i	7.2*	i	i
